Results on one molecule are retold here after ChEMBL document CHEMBL3769318, “The Rational Design of Selective Benzoxazepin Inhibitors of the α-Isoform of Phosphoinositide 3-Kinase Culminating in the Identification of (S)-2-((2-(1-Isopropyl-1H-1,2,4-triazol-5-yl)-5,6-dihydrobenzo[f]imidazo[1,2-d][1,4]oxazepin-9-yl)oxy)propanamide (GDC-0326)” (J Med Chem, 2016).

A short description of data set [1]: Plasma protein binding in CD-1 mouse at 5 uM after 4 hrs by LC-MS/MS analysis. To be noted: CD-1, mouse, read-out: PPB (converted). The format is ADME, cell-free. In outline: (§1)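 Equilibrium dialysis of pooled plasma (n ≥ 3) spiked with compound at 5 µM total against PBS pH 7.4, 37 °C, 5% CO2, for 4 h; plasma and buffer concentrations measured by LC-MS/MS; percent unbound calculated as buffer/plasma ×100.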

A further data set relates to Homo sapiens. In words: Antitumor activity against human MCF7-neo/Her2 cells xenografted in po dosed nude mouse assessed as tumor growth inhibition administered daily for 21 days. The format is functional, organism-based. An outline of the steps: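 MCF7-neo/HER2 breast cancer xenografts grown in nude mice; daily oral dosing for 21 days in 0.5% methylcellulose/0.2% Tween-80 vehicle at 0.78–25 mg/kg, 10 animals per group; fitted tumor volumes compared against vehicle-treated mice to give tumor growth inhibition.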

A further data set deals with T1, Cytochrome P450 1A2 (Homo sapiens, UniProt P05177).
T1 sequence (P05177 whole entry): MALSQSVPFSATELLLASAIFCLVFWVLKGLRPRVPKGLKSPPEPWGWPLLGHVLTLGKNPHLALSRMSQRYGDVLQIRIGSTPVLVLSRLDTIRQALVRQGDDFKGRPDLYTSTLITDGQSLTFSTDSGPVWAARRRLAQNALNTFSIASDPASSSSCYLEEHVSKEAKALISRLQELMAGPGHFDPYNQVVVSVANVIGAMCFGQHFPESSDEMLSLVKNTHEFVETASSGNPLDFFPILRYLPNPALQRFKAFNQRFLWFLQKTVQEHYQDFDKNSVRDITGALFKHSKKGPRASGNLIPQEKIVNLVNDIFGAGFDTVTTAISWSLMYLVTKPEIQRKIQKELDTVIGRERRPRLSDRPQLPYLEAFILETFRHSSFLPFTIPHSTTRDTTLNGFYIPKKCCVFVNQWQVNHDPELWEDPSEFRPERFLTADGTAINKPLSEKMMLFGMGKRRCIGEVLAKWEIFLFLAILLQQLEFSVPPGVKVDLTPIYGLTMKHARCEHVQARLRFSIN
Nature of the data set: Inhibition of CYP1A2 (unknown origin). In kind it is ADME.

Data set [2] can be described thus: Plasma protein binding in Cynomolgus monkey at 5 uM after 4 hrs by LC-MS/MS analysis. The format is ADME, cell-free, Macaca fascicularis. To be noted: read-out: PPB (converted). In outline: as §1
Another data set relates to KPL4. In words: Antitumor activity against human KPL4 cells xenografted in po dosed SCID beige mouse assessed as tumor growth inhibition administered daily for 21 days. The format is functional, organism-based. In outline:
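KPL-4 breast cancer xenografts grown in scid beige mice; oral dosing once daily for 21 days in MCT vehicle (0.5% methylcellulose/0.2% Tween-80) at 0.78–25 mg/kg, 10 animals per group; tumor volumes fitted and tumor growth inhibition calculated versus vehicle-treated mice.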

A short description of data set [3]: Cmax in Sprague-Dawley rat at 5 mg/kg, po. The format is ADME, organism-based. The arrangement: dose 5 mg/kg, route oral. To be noted: in vivo. An outline of the steps:
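Male Sprague-Dawley rats dosed PO at 5 mg/kg in 0.5% methylcellulose/0.2% Tween 80 (MCT); the IV reference arm was 1 mg/kg in 60% PEG400/10% ethanol.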

As to `CC(C)n1ncnc1-c1cn2c(n1)-c1ccc(O[C@@H](C)C(N)=O)cc1OCC2`, the fraction unbound at 4 h, 5 µM in data set [1] was 0.6; in data set [2] it was 0.61. Moreover, the Activity result with Homo sapiens and in the data set on KPL4 was “Dose-dependent effect” in each case. This molecule returned an IC50 against Cytochrome P450 1A2 above 10 µM. In data set [3], this molecule had a Cmax of 5.4 µM.
